Test results published in ChEMBL document CHEMBL1144374, “Design, synthesis and biological evaluation of novel, simplified analogues of laulimalide: modification of the side chain” (Bioorg Med Chem Lett, 2005).
pIC50: −log10 of the molar value.

Assays:
Type in all cases: cell-based
[1] = Inhibitory concentration of compound required for exhibiting cytotoxic effect on human A2780 cells; na = not active below 50 uM
In short: (§1)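 Human ovarian carcinoma A2780 cells and the drug-resistant A2780/AD10 subline were exposed to compounds for three days. Growth was read by MTT cell proliferation assay. IC50 values are means ± standard error of at least four independent experiments. Compounds were scored not active when there was no activity below 50 µM.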

[2] = Inhibitory concentration measured in term of cytotoxicity against human A2780/AD10 cells; na = not active below 50 uM; details: a2780 adr; in short: as §1
[3] = Inhibitory concentration of compound required for exhibiting cytotoxic effect on human A2780 cells; no. of experiment=4
In short: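 Human ovarian carcinoma A2780 cells exposed to drugs for three days. Growth was read by MTT (3-(4,5-dimethylthiazol-2-yl)-2,5-diphenyltetrazolium bromide) cell proliferation assay and IC50 determined. Values are means ± standard error of at least four independent experiments.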

[4] = Inhibitory concentration measured in term of cytotoxicity against human A2780/AD10 cells; details: A2780 ADR; in short: as §1
[5] = Inhibitory concentration of compound required for exhibiting cytotoxic effect on human A2780 cells; in short: as §1

| SMILES | IC50 [1] | IC50 [2] | pIC50 [3] | pIC50 [4] | pIC50 [5] |
| --- | --- | --- | --- | --- | --- |
| C=C1CCC[C@@H]2CC=C[C@@H](C/C=C\C(=O)O[C@H]([C@@H](O)/C=C/c3csc(C)n3)C[C@@H]3O[C@H]3[C@@H](O)C1)O2 | Not Active | Not Active | – | – | – |
| C=C/C=C\[C@H](C)[C@H](OC(N)=O)[C@@H](C)[C@H](O)[C@@H](C)C/C(C)=C\[C@H](C)[C@@H](O)[C@@H](C)/C=C\[C@@H](O)C[C@@H]1OC(=O)[C@H](C)[C@@H](O)[C@H]1C [DISERMOLIDE] | – | – | 8.00 | 7.00 | – |
| C=C1CCC[C@@H]2CC=C[C@@H](C/C=C\C(=O)O[C@H]([C@@H](O)/C=C/[C@@H]3CC(C)=CCO3)C[C@@H]3O[C@H]3[C@@H](O)C1)O2 | – | – | – | 7.13 | 7.30 |
| C=C1C[C@H](C)C[C@@H]2CC=C[C@@H](C/C=C\C(=O)O[C@H]([C@@H](O)/C=C/[C@@H]3CC(C)=CCO3)C[C@@H]3O[C@H]3[C@@H](O)C1)O2 [FIJIANOLIDE B] | – | – | – | 8.12 | 8.47 |
| C=C1CCC[C@@H]2CC=C[C@@H](C/C=C\C(=O)O[C@H]([C@@H](O)/C=C/C3CCCCC3)C/C=C/[C@@H](O)C1)O2 | Not Active | Not Active | – | – | – |
| C=C1CCC[C@@H]2CC=C[C@@H](C/C=C\C(=O)O[C@H]([C@@H](O)/C=C/C3CCCCC3)C[C@@H]3O[C@H]3[C@@H](O)C1)O2 | – | – | – | 5.08 | 5.05 |
| CC(=O)O[C@H]1C(=O)[C@@]2(C)[C@H]([C@H](OC(=O)c3ccccc3)[C@]3(O)C[C@H](OC(=O)[C@H](O)[C@@H](NC(=O)c4ccccc4)c4ccccc4)C(C)=C1C3(C)C)[C@]1(OC(C)=O)CO[C@@H]1C[C@@H]2O [PACLITAXEL] | – | – | 8.96 | 5.82 | – |
| C=C1CCC[C@@H]2CC=C[C@@H](C/C=C\C(=O)O[C@H](CO)C/C=C/[C@@H](O)C1)O2 | Not Active | Not Active | – | – | – |
| C=C1CCC[C@@H]2CC=C[C@@H](C/C=C\C(=O)O[C@H]([C@@H](O)/C=C/c3csc(C)n3)C/C=C/[C@@H](O)C1)O2 | Not Active | Not Active | – | – | – |
| C=C1CCC[C@@H]2CC=C[C@@H](C/C=C\C(=O)O[C@H]([C@@H](O)/C=C/[C@@H]3CC(C)=CCO3)C/C=C/[C@@H](O)C1)O2 | – | – | – | 5.96 | 6.37 |
| C=C1CCC[C@@H]2CC=C[C@@H](C/C=C\C(=O)O[C@H](CO)C[C@@H]3O[C@H]3[C@@H](O)C1)O2 | – | – | – | 4.36 | 4.40 |
